Assay results reported in ChEMBL document CHEMBL4229494, “Novel tertiary sulfonamides as potent anti-cancer agents” (Bioorg Med Chem, 2018).
Converted amounts (≈) assume the structure as drawn.

Columns and labels:
MCF7 [1] = assay: Induction of apoptosis in human MCF7 cells after 24 hrs by caspase-Glo 3/7 reagent based luminescence assay; type: functional, cell-based; conditions: MCF7, 24 h
In short: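 MCF-7 cells were plated at 25,000/well (DMEM, 10% FBS) and grown 24 h, then treated at 1.6 nM–5 µM or with DMSO for 24 h. Caspase 3/7 activity was read by Caspase-Glo 3/7 luminescence. Triplicate signals relative to DMSO were analysed by nonlinear regression.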

[2] = Inhibition of Wnt3A-induced Wnt transcription (unknown origin) expressed in HEK293 cells coexpressing TK-driven Rluc after 20 to 22 hrs by super-top flash reporter gene assay; type: cell-based; conditions: Homo sapiens
In short: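 HEK-293 cells (DMEM, 10% FBS) were co-transfected with Super(8x)TOPflash, a Wnt3A expression vector and TK-driven Renilla luciferase. After 8 h at 37 °C, 5% CO2, cells were seeded at 25,000/well and treated at 1.6, 8, 40, 200, 1000 or 5000 nM, or with DMSO, for 20-22 h in triplicate. Firefly/Renilla luminescence was taken relative to DMSO, and IC50 was found by nonlinear regression.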

MDA-MB-231 [3] = assay: Antiproliferative activity against human MDA-MB-231 cells after 24 hrs by SYBR green dye based fluorescence assay; type: functional, cell-based; conditions: MDA-MB-231, 24 h
In short: (§1)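 Cells were plated at 500/well in DMEM/10% FBS and allowed to attach for 24 h at 37 °C, 5% CO2. They were then exposed to 1.6 nM–5 µM or DMSO. One plate was harvested every 24 h over 7 days and frozen at -20 °C. DNA was quantified by SYBR Green fluorescence (Ex495/Em535). Triplicate values relative to DMSO went to nonlinear regression for IC50.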

MCF7 [4] = assay: Antiproliferative activity against human MCF7 cells after 24 hrs by SYBR green dye based fluorescence assay; type: functional, cell-based; conditions: MCF7, 24 h; in short: as §1
[5] = Solubility of the compound; type: physicochemical
[6] = Lipophilicity, log D of the compound at pH 3; type: physicochemical; conditions: buffer
[7] = Lipophilicity, log D of the compound at pH 7; type: physicochemical; conditions: buffer
MDA-MB-231 [8] = assay: Antitumor activity against human MDA-MB-231 cells xenografted in athymic nude mouse assessed as average tumor volume at 20 mg/kg, ip qd administered every consecutive day in presence of doxorubicin at 5 mg/kg/week measured on day 35 relative to control; type: functional
[9] = Metabolic stability in human liver microsomes measured at > 60 mins in presence of NADPH by HPLC analysis; type: ADME, microsome; conditions: 1 h
MCF7 [10] = assay: Potentiation of doxorubicin-induced antiproliferative activity against human MCF7 cells at 8 nM after 72 hrs by SYBR green dye based fluorescence assay relative to control; type: functional
In short: (§2)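 Cells were plated at 2,000/well (DMEM, 10% FBS) and incubated 24 h at 37 °C, 5% CO2. Test compound at 1.6 nM–2 µM was given with or without doxorubicin (MCF-7: 1.6 nM–2 µM; MDA-MB-231: 4 nM–5 µM), or DMSO, for 72 h. DNA was measured by SYBR Green fluorescence (Ex495/Em535). Triplicate values relative to DMSO were used for IC50 and Chou-Talalay combination index analysis.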

MDA-MB-231 [11] = assay: Potentiation of doxorubicin-induced antiproliferative activity against human MDA-MB-231 cells at 8 nM after 72 hrs by SYBR green dye based fluorescence assay relative to control; type: functional; in short: as §2
MCF7 [12] = assay: Synergistic antiproliferative activity against human MCF7 cells assessed as combination index at 8 nM after 72 hrs in presence of doxorubicin by SYBR green dye based fluorescence assay; type: functional; in short: as §2
MDA-MB-231 [13] = assay: Synergistic antiproliferative activity against human MDA-MB-231 cells assessed as combination index at 8 nM after 72 hrs in presence of doxorubicin by SYBR green dye based fluorescence assay; type: functional; in short: as §2
MCF7 [14] = assay: Synergistic antiproliferative activity against human MCF7 cells assessed as combination index at ED75 after 72 hrs in presence of doxorubicin by SYBR green dye based fluorescence assay; type: functional; in short: as §2
MDA-MB-231 [15] = assay: Synergistic antiproliferative activity against human MDA-MB-231 cells assessed as combination index at ED75 after 72 hrs in presence of doxorubicin by SYBR green dye based fluorescence assay; type: functional; in short: as §2
MCF7 [16] = assay: Synergistic antiproliferative activity against human MCF7 cells assessed as combination index at ED90 after 72 hrs in presence of doxorubicin by SYBR green dye based fluorescence assay; type: functional; in short: as §2
MDA-MB-231 [17] = assay: Synergistic antiproliferative activity against human MDA-MB-231 cells assessed as combination index at ED90 after 72 hrs in presence of doxorubicin by SYBR green dye based fluorescence assay; type: functional; in short: as §2
[18] = molecular target: Voltage-gated inwardly rectifying potassium channel KCNH2 (Homo sapiens, UniProt Q12809); assay: Inhibition of human ERG up to 50 uM
Voltage-gated inwardly rectifying potassium channel KCNH2, sequence (Q12809 whole entry): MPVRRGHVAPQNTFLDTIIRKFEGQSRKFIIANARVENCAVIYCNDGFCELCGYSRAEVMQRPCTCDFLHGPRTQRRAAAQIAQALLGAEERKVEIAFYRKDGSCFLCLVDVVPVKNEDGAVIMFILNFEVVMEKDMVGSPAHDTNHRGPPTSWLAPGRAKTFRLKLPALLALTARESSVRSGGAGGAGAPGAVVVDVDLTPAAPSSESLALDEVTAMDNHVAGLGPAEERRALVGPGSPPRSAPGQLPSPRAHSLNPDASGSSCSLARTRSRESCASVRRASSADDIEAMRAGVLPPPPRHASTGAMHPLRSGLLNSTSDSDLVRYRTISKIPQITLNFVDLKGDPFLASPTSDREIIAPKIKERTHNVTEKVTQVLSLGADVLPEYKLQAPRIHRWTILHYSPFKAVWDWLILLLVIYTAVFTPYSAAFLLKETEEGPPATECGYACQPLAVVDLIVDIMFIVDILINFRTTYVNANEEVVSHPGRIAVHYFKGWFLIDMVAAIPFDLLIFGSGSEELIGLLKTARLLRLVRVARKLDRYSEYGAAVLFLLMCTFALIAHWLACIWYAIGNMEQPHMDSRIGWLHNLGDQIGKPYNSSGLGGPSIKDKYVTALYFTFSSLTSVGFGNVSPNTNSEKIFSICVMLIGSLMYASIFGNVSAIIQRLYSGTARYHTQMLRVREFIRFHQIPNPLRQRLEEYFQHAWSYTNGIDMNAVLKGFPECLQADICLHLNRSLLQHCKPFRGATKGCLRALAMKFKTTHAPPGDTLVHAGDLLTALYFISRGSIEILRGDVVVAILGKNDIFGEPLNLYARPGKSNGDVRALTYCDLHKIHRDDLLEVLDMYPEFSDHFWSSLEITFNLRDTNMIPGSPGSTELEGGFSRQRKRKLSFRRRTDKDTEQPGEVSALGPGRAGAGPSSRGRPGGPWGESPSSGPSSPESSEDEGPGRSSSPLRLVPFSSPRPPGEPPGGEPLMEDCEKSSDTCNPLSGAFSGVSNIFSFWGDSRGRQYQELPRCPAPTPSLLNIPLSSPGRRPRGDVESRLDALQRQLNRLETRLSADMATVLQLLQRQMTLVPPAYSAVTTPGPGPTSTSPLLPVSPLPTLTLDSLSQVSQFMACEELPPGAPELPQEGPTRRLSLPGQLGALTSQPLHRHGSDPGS

[19] = Metabolic stability in rat liver microsomes measured at > 60 mins in presence of NADPH by HPLC analysis; type: ADME, microsome; conditions: 1 h
[20] = Inhibition of human CYP450 at 50 uM; type: ADME
[21] = Oral bioavailability in rat; type: ADME, organism-based; conditions: in vivo
MDA-MB-231 [22] = assay: Antitumor activity against human MDA-MB-231 cells xenografted in athymic nude mouse assessed as decrease in tumor volume at 20 mg/kg, ip qd administered for 16 consecutive days relative to control; type: functional; parameters: scale not given: the % may be the effect or the level left
MDA-MB-231 [23] = assay: Antitumor activity against human MDA-MB-231 cells xenografted in athymic nude mouse assessed as decrease in tumor volume at 20 mg/kg, ip qd administered for 16 consecutive days in presence of doxorubicin at 5 mg/kg/week relative to control; type: functional; parameters: scale not given: the % may be the effect or the level left
MDA-MB-231 [24] = assay: Antitumor activity against human MDA-MB-231 cells xenografted in athymic nude mouse assessed as average tumor volume at 20 mg/kg, ip qd administered every consecutive day in presence of doxorubicin at 5 mg/kg/week measured on day 51 (reference value: 653 +/- 192 mm3); type: functional
[25] = Drug uptake in serum of athymic nude mouse xenografted with human MDA-MB-231 cells at 20 mg/kg, ip qd administered for 16 consecutive days by HPLC/MS analysis; type: ADME, organism-based; conditions: read-out: Drug uptake
In short: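 In the MDA-MB-231 xenografted nu/nu mice given 20 mg/kg/day i.p. for 16 days, serum drug concentration was measured by HPLC at the end of the study and confirmed by LCMS.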

Mus musculus [26] = assay: Upregulation of p53 protein expression level in tumors of athymic nude mouse xenografted with human MDA-MB-231 cells at 20 mg/kg, ip qd administered every consecutive day in presence of doxorubicin at 5 mg/kg/week measured on day 51 by Western blot analysis relative to control; type: functional
In short: (§3)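 MDA-MB-231 xenograft tumors were excised from nu/nu mice at study termination (day 51), after 16 days of i.p. treatment started on day 35. p53, phospho-Ser15-p53 and PARP cleavage were quantified by Western blot and compared with vehicle-treated animals.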

Mus musculus [27] = assay: Upregulation of phospho Ser15-53 protein expression level in tumors of athymic nude mouse xenografted with human MDA-MB-231 cells at 20 mg/kg, ip qd administered every consecutive day in presence of doxorubicin at 5 mg/kg/week measured on day 51 by Western blot analysis relative to control; type: functional; in short: as §3
Mus musculus [28] = assay: Upregulation of PARP cleavage expression level in tumors of athymic nude mouse xenografted with human MDA-MB-231 cells at 20 mg/kg, ip qd administered every consecutive day in presence of doxorubicin at 5 mg/kg/week measured on day 51 by Western blot analysis relative to control; type: functional; in short: as §3
MDA-MB-231 [29] = assay: Synergistic antitumor activity against human MDA-MB-231 cells xenografted in athymic nude mouse assessed as reduction in tumor weight at 20 mg/kg, ip qd administered every consecutive day in presence of doxorubicin at 5 mg/kg/week measured on day 51; type: functional; parameters: scale not given: the % may be the effect or the level left
MDA-MB-231 [30] = assay: Antitumor activity against human MDA-MB-231 cells xenografted in athymic nude mouse assessed as decrease in tumor volume at 5 mg/kg, ip administered per week for 16 days relative to control; type: functional; parameters: scale not given: the % may be the effect or the level left

CCCN(c1ccccc1)S(=O)(=O)c1ccc(N2CCCC2=O)cc1
EC50 (MCF7 [1]): > 5 µM | IC50 [2]: > 5 µM | IC50 (MDA-MB-231 [3]): > 5 µM | IC50 (MCF7 [4]): > 5 µM

O=C1CCCN1c1ccc(S(=O)(=O)Nc2cccc3ccccc23)cc1
IC50 [2]: > 5 µM

CC1CCc2ccccc2N1S(=O)(=O)c1ccc(N2CCCC2=O)cc1 (racemic)
IC50 [2]: 0.011 µM

COc1ccc2c(c1)N(C)CCN2S(=O)(=O)c1ccc(N2CCCC2=O)cc1
EC50 (MCF7 [1]): 0.046 µM | IC50 [2]: 0.017 µM | IC50 (MDA-MB-231 [3]): 0.014 µM | IC50 (MCF7 [4]): 0.014 µM | solubility [5]: 69.6 µM (≈ 27.9 µg/mL) | logD [6]: 2.9 | logD [7]: 3

O=C1CCCN1c1ccc(S(=O)(=O)N2CCNc3ccccc32)cc1
IC50 [2]: > 5 µM

CC(C)(C)c1ccc2c(c1)CCCN2S(=O)(=O)c1ccc(N2CCCC2=O)cc1
EC50 (MCF7 [1]): 0.307 µM | IC50 [2]: 0.66 µM | IC50 (MDA-MB-231 [3]): 0.608 µM | IC50 (MCF7 [4]): 0.318 µM

Cc1ccc2c(c1)CCCN2S(=O)(=O)c1ccc(N2CCCC2=O)cc1
EC50 (MCF7 [1]): 0.061 µM | IC50 [2]: 0.007 µM | IC50 (MDA-MB-231 [3]): 0.017 µM | IC50 (MCF7 [4]): 0.015 µM

CC(=O)N(C)c1ccc(S(=O)(=O)N2CCCc3ccccc32)cc1
IC50 [2]: > 5 µM

O=C1CCCN1c1ccc(S(=O)(=O)N2CCc3ccccc32)cc1
IC50 [2]: > 5 µM

O=C1CCCN1c1ccc(S(=O)(=O)N2CCCc3cc(C(F)(F)F)ccc32)cc1
IC50 [2]: 0.054 µM

O=S(=O)(c1ccc(-n2cccn2)cc1)N1CCCc2ccccc21
IC50 [2]: 1.65 µM

CN1CCN(S(=O)(=O)c2ccc(N3CCCC3=O)cc2)c2ccccc21
Activity (MDA-MB-231 [8]): 154 mm3 | EC50 (MCF7 [1]): 0.013 µM | Stability [9]: Stable | IC50 [2]: 0.011 µM | IC50 (MDA-MB-231 [3]): 0.013 µM | IC50 (MCF7 [4]): 0.01 µM | solubility [5]: 28.2 µM (≈ 10.5 µg/mL) | logD [6]: 1.9 | logD [7]: 1.9 | fold change (FC) (MCF7 [10]): 2 - 3 | fold change (FC) (MDA-MB-231 [11]): 2 - 3 | CI (MCF7 [12]): <1 | CI (MDA-MB-231 [13]): <1 | CI (MCF7 [14]): 0.75 | CI (MDA-MB-231 [15]): 0.68 | CI (MCF7 [16]): 0.97 | CI (MDA-MB-231 [17]): 0.72 | inhibition (INH) [18]: Not Active | Stability [19]: Stable | inhibition (INH) [20]: Not Active | bioavailability [21]: 15 to 20% | Activity (MDA-MB-231 [22]): 91.5% | Activity (MDA-MB-231 [23]): 93.7 - 96.2% | Activity (MDA-MB-231 [24]): 24.7 mm3 | concentration at 16 days [25]: 200 ng/mL | fold change (FC) (Mus musculus [26]): 1.5 | fold change (FC) (Mus musculus [27]): 3 | fold change (FC) (Mus musculus [28]): 30 | Activity (MDA-MB-231 [29]): 93.7%

COc1cccc2c1C(=O)c1c(O)c3c(c(O)c1C2=O)C[C@@](O)(C(=O)CO)C[C@@H]3O[C@H]1C[C@H](N)[C@H](O)[C@H](C)O1 [DOXORUBICIN]
Activity (MDA-MB-231 [30]): 84.3%

O=C1CCCN1c1ccc(C(=O)N2CCCc3ccccc32)cc1
IC50 [2]: > 5 µM

O=C1CCCN1c1ccc(S(=O)(=O)N2CCCC3CCCCC32)cc1 (stereo not drawn)
IC50 [2]: > 5 µM
